This is an account of results in ChEMBL document CHEMBL1123348, “Characterization of the neurotoxic potential of m-methoxy-MPTP and the use of its N-ethyl analogue as a means of avoiding exposure to a possible Parkinsonism-causing agent” (J Med Chem, 1986).

Several values for one entry are separate records, joined by “and”; a condition that tells them apart may be missing. Equal entries are not always repeated.

What all share (assay type): functional, organism-based
For test [1], the system named is Mus musculus. Description: Tested for the concentration of HVA in striatum of mouse brain one week after four daily injections at dose of 20 mg/kg. On the set-up: dose 20 mg/kg. The procedure, abridged:
(§1)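 Male CRL/CFW mice received subcutaneous injections daily for 4 days. Animals were killed 7 days after the last dose. Brains were removed rapidly, and striata were dissected, frozen on dry ice and stored at -15 °C until analysis of dopamine, DOPAC and HVA. Values are means ± standard errors for 6 mice/group.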

Test [2] concerns Mus musculus. Description: Tested for the concentration of HVA in striatum of mouse brain one week after four daily injections at doses of 20 mg/kg. On the set-up: dose 20 mg/kg. The procedure, abridged: as §1
Test [3] relates to Mus musculus. Kind of test: Tested for the concentration of DOPAC (dihydroxyphenyl-acetic acid) in striatum of mouse brain one week after four daily injections at dose of 20 mg/kg. On the set-up: dose 20 mg/kg. The procedure, abridged:
as §1

Test [4] has as its system Mus musculus. Description: Tested for the concentration of dopamine in striatum of mouse brain one week after four daily injections at 20 mg/kg dose. On the set-up: dose 20 mg/kg. The procedure, abridged:
as §1

The test system of test [5] is Mus musculus. Description: Tested for the concentration of DOPAC (dihydroxyphenyl-acetic acid) in striatum of mouse brain one week after four daily injections at dose of 80 mg/kg. On the set-up: dose 80 mg/kg. The procedure, abridged:
as §1

Test [6] deals with Mus musculus. Kind of test: Tested for the concentration of dopamine in striatum of mouse brain one week after four daily injections at 40 mg/kg dose. Also on record: dose 40 mg/kg. The procedure, abridged: as §1
Test [7] concerns Mus musculus. Kind of test: Tested for the concentration of HVA in striatum of mouse brain one week after four daily injections at a dosage of 80 mg/kg. Also on record: dose 80 mg/kg. The procedure, abridged:
as §1

Test [8] relates to Mus musculus. Description: Tested for the concentration of DOPAC (dihydroxyphenyl-acetic acid) in striatum of mouse brain one week after four daily injections at a dosage of 80 mg/kg. On the set-up: dose 80 mg/kg. In a few lines: as §1
Test [9] has as its system Mus musculus. Kind of test: Tested for the concentration of HVA in striatum of mouse brain one week after four daily injections at dose of 40 mg/kg. Also on record: dose 40 mg/kg. The procedure, abridged: as §1
Test [10] concerns Mus musculus. Kind of test: Tested for the concentration of HVA in striatum of mouse brain one week after four daily injections at dose of 80 mg/kg. Also on record: dose 80 mg/kg. The procedure, abridged:
as §1

For test [11], the system named is Mus musculus. Kind of test: Tested for the concentration of dopamine in striatum of mouse brain one week after four daily injections at 80 mg/kg dose. Also on record: dose 80 mg/kg. In a few lines:
as §1

Test [12] has as its system Mus musculus. Description: Tested for the concentration of dopamine in striatum of mouse brain one week after four daily injections at 80 mg/kg of the compound. Also on record: dose 80 mg/kg. The procedure, abridged: as §1
Test [13] deals with Mus musculus. Kind of test: Tested for the concentration of DOPAC (dihydroxyphenyl-acetic acid) in striatum of mouse brain one week after four daily injections at dose of 40 mg/kg. On the set-up: dose 40 mg/kg. The procedure, abridged:
as §1

As to `CCN1CC=C(c2cccc(OC)c2)CC1`, the Concentration with Mus musculus [1] was 6.38 nM/g; in the test on Mus musculus [2] it was 5.46 nM/g; with Mus musculus [3] it was 4.6 nM/g and 5.55 nM/g; in the test on Mus musculus [4], 62.7 nM/g and 82.1 nM/g.

Consider `COc1cccc(C2=CCN(C)CC2)c1`, for which the Concentration with Mus musculus [5] turned out to be 1.38 nM/g; in the test on Mus musculus [6] it was 38.1 nM/g; in the test with Mus musculus [7], 2.41 nM/g; in the test on Mus musculus [2] it was 8.07 nM/g; in the test with Mus musculus [3] it was 5.09 nM/g; with Mus musculus [8] it was 0.9 nM/g. Besides, the Concentration in the test with Mus musculus [9] is 5.66 nM/g; with Mus musculus [10], 2.97 nM/g; in the test with Mus musculus [4], 84.8 nM/g; with Mus musculus [11], 15.9 nM/g; in the test with Mus musculus [12] it was 7.9 nM/g; in the test on Mus musculus [13] it was 2.93 nM/g.
